# Ab BasE inh = BasE siderophore enzyme inhibitors, primary screen, biochemical, Acinetobacter baumannii ATCC 17978, fluorescence polarization. 84,000 compounds, 0.1% hits. purified BasE, fluorescence polarization binding displacement. AID 485350, 2010. inhibition, % (no concentration beside the values); in the data active = inhibition above about 25%, passing the limit was not always enough;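 also: 0% = negative plate control signal and 100% = positive plate control signal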
# LANA-nucl inh = inhibitors of KSHV LANA-nucleosome binding, primary screen, biochemical, fluorescence polarization, FITC-LANA1-23, chicken nucleosomes | FITC-LANA1-23 / chicken nucleosome fluorescence polarization; hits give low values | z-score (no concentration beside the values) | 51,000 compounds, 0.3% hits | AID 720717, 2013;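 active = both repeat wells score below -2 in polarization z-score versus plate sample wells, excluding overly bright wells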
#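 Material: Purified chicken nucleosomes with FITC-labelled LANA N-terminal peptide (1-23) | Reagent: 50 nM FITC-LANA1-23 probe | Medium: TEN-BT buffer, pH 7.5 | Times: 10–45 min incubation at room temperature | Detection: Fluorescence polarization | Replication: Duplicates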
# * hit, by the source's call; . = not tested or not shown; ! = not active in a repeat. This is one part of a sample in which hits are shown more often than they occur.
SMILES,Ab BasE inh,LANA-nucl inh
CN1C(=O)/C(=C(/C#N)C(=O)NCCc2ccccc2)c2ccccc21,1.5,.
O=C1NC(c2ccc(F)cc2)(C(F)(F)F)C(=O)N1Cc1ccco1 (stereo unspecified),1.6,-0.98
Cc1sc2c(c1C)CN(C1CCCC1)CN2C(=O)c1ccccc1,-1.4,.
COc1ccc(C(=O)OCc2nnc(-c3ccccc3)o2)cc1S(=O)(=O)Nc1ccc(C)cc1,-3.2,.
CCN(CC(=O)N1CCc2ccccc2C1)S(=O)(=O)c1ccc(OC)cc1,-2.1,0.565
CCCC1C2CN(Cc3ccccc3)CC=C2C(C#N)=C(N)C1(C#N)C#N (stereo unspecified),23.3,-4.55*
C/C(=N\NC(=S)NC1CCCCC1)c1ccc(S(=O)(=O)NCc2ccco2)cc1,-1.1,.
Cc1ccccc1OCC1=NN2C(=N)/C(=C\c3ccc(SCc4ccco4)o3)C(=O)N=C2S1,-2.9,3.1
O=C1c2cccc3c(N4CCOCC4)ccc(c23)C(=O)N1c1ccccc1,13.2,-3.06*
CN(C)c1ccc(C2=CC=CC(=C3C=CC(=[N+](C)C)C=C3)O2)cc1,7.9,.
CC(C)NC(=O)NC1C2CC3CC(C2)CC1C3 (stereo unspecified),-0.8,1.52
O=C(Nc1ccc(N2CCOCC2)cc1)C12CC3CC(CC(C3)C1)C2,-0.1,-0.652
O=C(Nc1cccc(C(=O)NCCN2CCCC2)c1)C1=CSCCO1,-2.1,-1.09
O=C(NCCN1CCN(c2ncnc3sc4c(c23)CCCC4)CC1)c1ccco1,0.6,.
CC(=O)N/N=C/c1ccccc1,3.0,0.0315
CN1c2ccccc2C(=O)C(=C2SCCCS2)S1(=O)=O,3.5,-1.51
O=C(N/N=C/c1c[nH]c2ccccc12)c1cccc(O)c1,20.6,-0.365
O=C1CC(=O)c2ccc3c4c(ccc1c24)C(=O)CC3=O,27.0*,-0.281
CCN(Cc1nc(-c2ccc(OC)cc2)no1)C(=O)/C=C/c1ccc(OC)c(OC)c1,-7.6,-0.0455
O=S(=O)(Nc1ccccc1NS(=O)(=O)c1ccc(F)cc1)c1ccc(F)cc1,-0.3,.
CCc1nc2ccc(C(=O)NCCc3ccco3)cc2nc1CC,1.7,-2.17*
Cc1cc(Cl)n(-c2ccc(F)cc2)n1,-0.4,.
O=C1CCCC2=C1Sc1ccccc1N2,12.8,-2.69*
Cc1cccc(OCC(=O)N(Cc2ccco2)Cc2ccco2)c1,27.8*,0.493
CCN(C(=O)NC1(C(F)(F)F)Oc2ccc(Cl)cc2O1)C1CCCCC1 (stereo unspecified),39.6*,-0.189
SMILES,Ab BasE inh,LANA-nucl inh
CN(C)c1ccc2c(c1)S(=O)(=O)c1cc(N(C)C)ccc1C2=O,33.0,-3.99*
CN1CCN(c2nc(C#N)c(C#N)nc2C(C#N)=C2Nc3ccccc3N2)CC1,0.9,-1.58
Nc1ccc2c(c1)CCC2=O,2.4,0.825
CCCCSC1=C(C#N)C(=O)NC(c2ccc(OC)cc2)S1 (stereo unspecified),4.0,-0.364
Cc1cccc(OCC(N)=O)c1,22.2,.
Cc1nnc(SCc2nc(-c3ccsc3)no2)n1C1CC1,0.2,.
C/C(=N\NC(=O)c1ccc(O)cc1)c1ccc(S(=O)(=O)NCc2ccco2)cc1,28.6*,.
O=C(c1csc(-c2ccccc2)n1)N(Cc1ccccn1)Cc1ccccn1,.,-1.97*
O=C1c2c(O)ccc(O)c2C(=O)c2c(NCCNCCO)ccc(NCCNCCO)c21,0.9,-9.06*
Cc1cc(C(=O)N/N=C\c2ccccc2)n[nH]1,-2.1,0.683
CC(=O)n1cc(/C=N/NC(=O)c2cccc(O)c2)c2ccccc21,27.7*,0.467
CC(C)CC1C2CN(Cc3ccccc3)CC=C2C(C#N)=C(N)C1(C#N)C#N (stereo unspecified),15.5,-1.5
CCCCn1c(=O)[nH]c2nc3cc(N=Cc4c(O)n(C)c(=O)n(C)c4=O)ccc3nc2c1=O,2.5,-0.494
O=C1CCCC2=C1C(c1cccc(Br)c1)Nc1ccccc1N2 (stereo unspecified),-1.6,.
O=C(CSc1n[nH]c(=O)[nH]c1=O)Nc1ccc(Br)cc1Br,-0.7,.
COc1cc(S(=O)(=O)Nc2ccccc2NC(=O)CN2CCOCC2)c(OC)cc1NC(C)=O,-0.2,-0.355
N#CC(C(=O)Nc1ccccc1)=C1Nc2ccccc2N1,31.1*,.
CC(c1ccccc1)N1CCC(=O)C2=C1CCCC2 (stereo unspecified),1.0,0.001
Cc1ccc(CCNC(=O)c2ccc3nc(-c4ccco4)c(-c4ccco4)nc3c2)cc1,0.1,-0.774
O=C1CN(C(=S)Nc2ccc(F)cc2)CCN1,2.0,.
CSCCC(=O)Nc1cc(S(C)(=O)=O)ccc1Cl,1.9,.
CN1CC=C2C(C#N)=C(N)C(C#N)(C#N)C(CCc3ccccc3)C2C1 (stereo unspecified),22.0,-2.87*
N#CCCN(/N=C/c1ccccc1)C1=NS(=O)(=O)c2ccccc21,2.5,.
O=C(CSc1n[nH]c(=O)[nH]c1=O)Nc1ccccc1C(=O)c1ccccc1,38.4*,.
Cc1cc(C)c2c(n1)OC(N1CCOCC1)(C(F)(F)F)CC2=O (stereo unspecified),1.6,-0.0875
SMILES,Ab BasE inh,LANA-nucl inh
CN(Cc1ccccc1)c1nc2c(c(=O)[nH]c(=O)n2C)n1CCCOc1ccccc1,-0.7,0.154
N#CC(C(=O)Nc1ccc(Cl)c(Cl)c1)=C1Nc2ccccc2N1,0.5,0.554
COc1ccc(CC(=O)NCCS(=O)(=O)N2CCN(c3ccc(OC)cc3)CC2)cc1,-1.6,2.75
CN1c2ccccc2C(=O)/C(=N\Nc2ccccc2Cl)S1(=O)=O,-1.3,-2.39*
CCN1/C(=C(\C#N)c2nc(C#N)c(C#N)nc2N2CCOCC2)Nc2ccccc21,0.5,-3.2*
COc1ccc(CSC2=C(C#N)C(=O)NC3(CCCCC3)S2)cc1,38.9*,.
CN1CCN(C(=O)c2ccc3c(c2)S(=O)(=O)c2ccccc2C3=O)CC1,0.5,.
Cc1ccc(N2C(=O)NC(c3ccccc3)(C(F)(F)F)C2=O)nc1 (stereo unspecified),1.7,-2.31*
CCN(CC)c1ccc(/C=N/N(CCC#N)C2=NS(=O)(=O)c3ccccc32)cc1,10.7,-8.37*
CCCCNC(=O)NC1C2CC3CC(C2)CC1C3 (stereo unspecified),26.4*,0.799
CN(C)c1ccc(C(=C2C=CC(=[N+](C)C)C=C2)c2ccc(N(C)C)cc2)cc1,2.3,-4.11*!
CCN(CC)C(=O)NCc1ccccn1,2.5,-0.214
Cn1c(=O)c2nc3ccc(N=Cc4c(O)n(Cc5ccccc5)c(=O)[nH]c4=O)cc3nc2n(C)c1=O,17.7,-2.29*
CC(=O)N/N=C/c1cc(C(C)C)cc(/C=N/NC(C)=O)c1O,20.4,-3.89*
COc1cc(OC)cc(C(=O)NCC(=O)N2CC(C)CC(C)C2)c1 (stereo unspecified),-0.8,.
O=C(O)CSc1nnc(C2CCCCC2)n1/N=C/c1cccc(F)c1,0.7,.
CCC(Oc1ccccc1)C(=O)N1CCN(c2ccc(OC)cc2)CC1 (stereo unspecified),2.7,-0.18
CC(=O)N1CC=C2C(C#N)=C(N)C(C#N)(C#N)C(Cc3ccccc3)C2C1 (stereo unspecified),-0.3,-0.782
Cc1ccccc1OCC1=NN2C(=N)/C(=C/c3ccc(N(C)C)cc3)C(=O)N=C2S1,11.0,-4.76*
Cc1ccc(C(=O)CCCn2nnc(-c3ccncc3)n2)cc1C,-5.0,3.06
O=c1[nH]c2c(s1)C=Nc1cc3ccccc3cc1N2,23.1,-2.27*
O=C(Nc1ccccc1N1CCOCC1)c1cccc(N2C(=O)c3ccccc3C2=O)c1,-0.2,.

# Bioassay records: PubChem, ICCB-Longwood Screening Facility, Harvard Medical School
